Source: ChEMBL document CHEMBL1146951, “Structure-guided identification of novel VEGFR-2 kinase inhibitors via solution phase parallel synthesis” (Bioorg Med Chem Lett, 2006)
Active and inactive are the calls of the source. The rule behind the calls is not given here.

Experiments:
[1] = biological target: T1, Vascular endothelial growth factor receptor 2 (Homo sapiens, UniProt P35968); assay: Inhibition of VEGFR2 at 1 uM
Procedure, shortened: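 Kinase activity of baculovirus-expressed human VEGFR2 enzyme.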

[2] = biological target: Cyclin-dependent kinase 1/cyclin B1 (Homo sapiens, UniProt P06493); assay: Inhibition of CDK1/CyclinB1; assay type: protein-complex assay
[3] = biological target: Vascular endothelial growth factor receptor 3 (Homo sapiens) (UniProt P35916); assay: Inhibition of VEGFR3 at 300 nM
[4] = biological target: T1, Vascular endothelial growth factor receptor 2; assay: Inhibition of VEGFR2
[5] = biological target: T2, Vascular endothelial growth factor receptor (Homo sapiens) (UniProt P17948+P35916+P35968); assay: Inhibition of microvessel growth in rat aortic ring at 400 nM; assay type: functional, tissue-based; settings: Aorta, target entry is the homologue from another species
Procedure, shortened: (§1)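 Rat aortic ring explants were cultured in serum-free collagen gel in serum-free MCDB 131 medium without exogenous VEGF. Microvessel sprouting was scored at peak growth (day 8) as percent inhibition relative to untreated controls. n = 8 replicates per concentration; inter-assay variability <10%. Statistics by Student Newman–Keuls test.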

[6] = biological target: T2, Vascular endothelial growth factor receptor (Homo sapiens); assay: Inhibition of microvessel growth in rat aortic ring at 40 nM; assay type: functional, tissue-based; settings: Aorta, target entry is the homologue from another species; procedure, shortened: as §1
[7] = system: SVR; assay: Antitumor efficacy against SVR cells in nude mice at 30 mg/kg, po; assay type: functional, organism-based; set-up: dose 30 mg/kg; settings: Mus musculus
Procedure, shortened: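 SVR murine angiosarcoma cells implanted in the right flank of female athymic nude mice. On day 5 post-implantation, once tumors were palpable, mice were randomized (n = 8–10). Dosing was 30 mg/kg/dose orally twice a day for 10 days in Tween:PG 1:1 vehicle. Tumor growth was compared with vehicle-treated controls.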

[8] = biological target: Vascular endothelial growth factor receptor 1 (Homo sapiens) (UniProt P17948); assay: Inhibition of VEGFR1 at 300 nM
[9] = biological target: T2, Vascular endothelial growth factor receptor (Homo sapiens); assay: Inhibition of microvessel growth in rat aortic ring at 100 nM; assay type: functional, tissue-based; settings: Aorta, target entry is the homologue from another species; procedure, shortened: as §1
[10] = biological target: Protein kinase C (PKC) (Homo sapiens) (UniProt O94806+P41743+P17252+P05129+Q05655+P05771+Q05513+Q02156+P24723+Q15139+Q04759); assay: Inhibition of PKC at 1 uM; assay type: protein assay
[11] = biological target: T2, Vascular endothelial growth factor receptor (Homo sapiens); assay: Inhibition of microvessel growth in rat aortic ring at 4 nM; assay type: functional, tissue-based; settings: Aorta, target entry is the homologue from another species; procedure, shortened: as §1
[12] = biological target: High affinity nerve growth factor receptor (Homo sapiens) (UniProt P04629); assay: Inhibition of TrkA at 1 uM

T1 sequence (P35968 whole entry): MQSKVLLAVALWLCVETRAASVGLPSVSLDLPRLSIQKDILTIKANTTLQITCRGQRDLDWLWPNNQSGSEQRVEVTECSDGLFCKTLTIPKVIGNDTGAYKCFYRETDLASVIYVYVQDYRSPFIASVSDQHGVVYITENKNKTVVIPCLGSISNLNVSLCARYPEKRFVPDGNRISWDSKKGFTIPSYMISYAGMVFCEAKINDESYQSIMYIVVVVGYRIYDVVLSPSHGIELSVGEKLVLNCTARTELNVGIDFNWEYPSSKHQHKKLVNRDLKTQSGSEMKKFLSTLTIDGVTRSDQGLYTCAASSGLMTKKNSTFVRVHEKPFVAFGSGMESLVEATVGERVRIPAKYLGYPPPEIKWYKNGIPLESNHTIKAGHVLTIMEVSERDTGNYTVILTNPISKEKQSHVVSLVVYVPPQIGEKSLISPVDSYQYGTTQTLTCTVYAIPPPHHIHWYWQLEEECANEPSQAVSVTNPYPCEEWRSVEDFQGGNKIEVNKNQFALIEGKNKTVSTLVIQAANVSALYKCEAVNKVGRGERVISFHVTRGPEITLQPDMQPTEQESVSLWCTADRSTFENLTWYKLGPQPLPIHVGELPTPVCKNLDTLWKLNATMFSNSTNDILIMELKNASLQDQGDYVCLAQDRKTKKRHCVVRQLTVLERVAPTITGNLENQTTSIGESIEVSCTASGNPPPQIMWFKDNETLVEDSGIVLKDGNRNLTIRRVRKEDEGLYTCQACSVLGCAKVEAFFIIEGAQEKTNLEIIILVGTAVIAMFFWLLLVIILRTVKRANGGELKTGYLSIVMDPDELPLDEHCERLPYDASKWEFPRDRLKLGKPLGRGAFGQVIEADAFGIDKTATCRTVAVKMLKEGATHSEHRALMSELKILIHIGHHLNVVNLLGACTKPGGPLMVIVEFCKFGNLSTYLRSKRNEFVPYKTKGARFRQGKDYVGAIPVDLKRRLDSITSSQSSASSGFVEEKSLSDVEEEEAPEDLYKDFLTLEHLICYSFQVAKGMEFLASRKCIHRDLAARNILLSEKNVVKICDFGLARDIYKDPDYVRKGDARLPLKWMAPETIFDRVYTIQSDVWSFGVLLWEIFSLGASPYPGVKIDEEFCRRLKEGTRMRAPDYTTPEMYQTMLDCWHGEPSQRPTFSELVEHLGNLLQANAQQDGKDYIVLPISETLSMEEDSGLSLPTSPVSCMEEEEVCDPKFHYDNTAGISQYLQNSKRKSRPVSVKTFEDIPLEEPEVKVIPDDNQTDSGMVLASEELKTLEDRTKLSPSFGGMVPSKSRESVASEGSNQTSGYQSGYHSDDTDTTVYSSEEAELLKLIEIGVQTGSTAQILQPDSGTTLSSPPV
T2 sequence (P17948 whole entry, looked up): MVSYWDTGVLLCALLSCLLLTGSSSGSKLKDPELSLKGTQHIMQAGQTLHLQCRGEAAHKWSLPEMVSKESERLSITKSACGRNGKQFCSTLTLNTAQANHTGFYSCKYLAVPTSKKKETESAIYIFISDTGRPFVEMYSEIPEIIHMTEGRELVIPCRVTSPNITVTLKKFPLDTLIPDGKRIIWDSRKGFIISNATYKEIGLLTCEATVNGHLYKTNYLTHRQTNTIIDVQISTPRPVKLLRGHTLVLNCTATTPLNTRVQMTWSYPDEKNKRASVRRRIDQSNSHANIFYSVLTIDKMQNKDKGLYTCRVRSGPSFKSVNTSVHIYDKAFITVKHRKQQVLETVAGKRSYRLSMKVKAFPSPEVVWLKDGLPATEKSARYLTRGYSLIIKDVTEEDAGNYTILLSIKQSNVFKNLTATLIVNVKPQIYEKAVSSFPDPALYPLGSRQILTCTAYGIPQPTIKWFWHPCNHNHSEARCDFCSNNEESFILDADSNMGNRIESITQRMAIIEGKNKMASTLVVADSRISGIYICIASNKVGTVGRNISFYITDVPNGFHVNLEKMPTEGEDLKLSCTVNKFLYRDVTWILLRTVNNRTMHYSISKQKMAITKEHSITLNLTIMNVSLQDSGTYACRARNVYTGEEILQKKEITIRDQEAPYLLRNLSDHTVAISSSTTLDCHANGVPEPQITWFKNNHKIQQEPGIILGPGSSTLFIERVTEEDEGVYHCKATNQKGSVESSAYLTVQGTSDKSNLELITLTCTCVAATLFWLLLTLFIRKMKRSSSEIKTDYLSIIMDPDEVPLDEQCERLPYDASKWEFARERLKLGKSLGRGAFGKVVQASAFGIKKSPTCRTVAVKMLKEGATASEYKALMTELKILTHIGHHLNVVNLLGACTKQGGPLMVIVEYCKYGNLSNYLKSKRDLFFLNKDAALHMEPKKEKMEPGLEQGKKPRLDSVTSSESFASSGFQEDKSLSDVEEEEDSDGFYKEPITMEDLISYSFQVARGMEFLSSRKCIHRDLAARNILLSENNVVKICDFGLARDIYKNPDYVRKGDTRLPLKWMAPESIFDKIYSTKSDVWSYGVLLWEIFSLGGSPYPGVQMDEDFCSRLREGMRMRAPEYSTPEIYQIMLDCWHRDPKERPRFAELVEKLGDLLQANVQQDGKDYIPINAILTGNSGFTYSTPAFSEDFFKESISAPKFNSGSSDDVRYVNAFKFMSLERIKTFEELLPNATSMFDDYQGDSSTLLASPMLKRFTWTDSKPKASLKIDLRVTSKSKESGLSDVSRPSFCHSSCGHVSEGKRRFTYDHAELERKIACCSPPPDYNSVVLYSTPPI
T2 sequence (P35916 whole entry, looked up): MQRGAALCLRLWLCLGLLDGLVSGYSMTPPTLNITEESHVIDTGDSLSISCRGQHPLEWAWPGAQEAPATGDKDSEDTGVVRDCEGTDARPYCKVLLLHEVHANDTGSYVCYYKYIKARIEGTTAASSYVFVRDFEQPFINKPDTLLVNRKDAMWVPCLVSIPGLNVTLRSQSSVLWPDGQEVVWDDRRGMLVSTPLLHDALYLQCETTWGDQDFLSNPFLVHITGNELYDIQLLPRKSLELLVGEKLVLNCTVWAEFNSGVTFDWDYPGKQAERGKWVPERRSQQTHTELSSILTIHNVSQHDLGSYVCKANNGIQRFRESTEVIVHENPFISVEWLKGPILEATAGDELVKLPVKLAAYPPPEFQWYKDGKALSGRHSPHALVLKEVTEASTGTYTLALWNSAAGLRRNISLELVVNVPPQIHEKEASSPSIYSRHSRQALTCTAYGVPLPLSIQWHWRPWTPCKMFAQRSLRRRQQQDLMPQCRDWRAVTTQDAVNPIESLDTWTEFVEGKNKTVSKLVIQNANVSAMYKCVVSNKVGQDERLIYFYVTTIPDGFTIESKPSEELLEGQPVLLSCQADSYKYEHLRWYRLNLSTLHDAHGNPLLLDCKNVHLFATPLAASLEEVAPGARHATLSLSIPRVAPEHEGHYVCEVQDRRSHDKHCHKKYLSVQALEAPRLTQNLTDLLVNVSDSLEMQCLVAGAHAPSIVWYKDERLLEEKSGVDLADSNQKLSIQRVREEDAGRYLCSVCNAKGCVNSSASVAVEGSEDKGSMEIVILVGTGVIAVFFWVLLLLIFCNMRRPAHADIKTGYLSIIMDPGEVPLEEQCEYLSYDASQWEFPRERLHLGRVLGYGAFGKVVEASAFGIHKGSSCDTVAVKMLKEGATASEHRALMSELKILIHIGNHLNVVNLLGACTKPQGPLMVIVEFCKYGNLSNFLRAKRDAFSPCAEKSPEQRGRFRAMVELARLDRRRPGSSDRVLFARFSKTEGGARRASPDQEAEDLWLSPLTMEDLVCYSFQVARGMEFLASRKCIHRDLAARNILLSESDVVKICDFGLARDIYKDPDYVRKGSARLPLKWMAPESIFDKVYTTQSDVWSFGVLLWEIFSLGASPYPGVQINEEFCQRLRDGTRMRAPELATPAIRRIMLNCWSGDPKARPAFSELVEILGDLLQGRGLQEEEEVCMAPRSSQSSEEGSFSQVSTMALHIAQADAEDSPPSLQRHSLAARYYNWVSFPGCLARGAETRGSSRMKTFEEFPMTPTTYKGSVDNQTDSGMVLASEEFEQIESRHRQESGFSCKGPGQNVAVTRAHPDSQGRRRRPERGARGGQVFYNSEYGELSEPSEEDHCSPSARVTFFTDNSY
T2 sequence (P35968 whole entry, looked up): as the sequence (P35968 whole entry) above
Sequence of Cyclin-dependent kinase 1/cyclin B1 (P06493 whole entry): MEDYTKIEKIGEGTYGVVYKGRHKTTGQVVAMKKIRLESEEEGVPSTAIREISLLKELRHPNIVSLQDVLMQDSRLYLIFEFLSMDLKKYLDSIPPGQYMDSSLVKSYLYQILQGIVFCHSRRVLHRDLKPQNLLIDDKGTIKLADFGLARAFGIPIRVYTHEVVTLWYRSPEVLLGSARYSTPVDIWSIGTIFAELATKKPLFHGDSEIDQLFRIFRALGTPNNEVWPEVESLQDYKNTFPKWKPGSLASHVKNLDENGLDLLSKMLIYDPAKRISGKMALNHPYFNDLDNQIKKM
Sequence of Cyclin-dependent kinase 1/cyclin B1 (P14635 whole entry, further chain): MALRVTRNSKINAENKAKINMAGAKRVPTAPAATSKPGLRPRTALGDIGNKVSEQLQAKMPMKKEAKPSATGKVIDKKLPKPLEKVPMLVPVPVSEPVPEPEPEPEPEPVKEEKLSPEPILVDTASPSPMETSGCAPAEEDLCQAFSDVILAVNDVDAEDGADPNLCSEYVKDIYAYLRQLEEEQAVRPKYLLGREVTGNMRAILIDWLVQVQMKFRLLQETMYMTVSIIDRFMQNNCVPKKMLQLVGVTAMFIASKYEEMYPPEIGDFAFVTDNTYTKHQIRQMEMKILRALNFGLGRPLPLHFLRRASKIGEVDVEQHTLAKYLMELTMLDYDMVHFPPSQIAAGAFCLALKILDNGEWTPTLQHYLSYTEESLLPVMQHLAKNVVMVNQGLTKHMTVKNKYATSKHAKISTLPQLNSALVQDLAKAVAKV
Sequence of Vascular endothelial growth factor receptor 3 (Homo sapiens) (P35916 whole entry): as the sequence (P35916 whole entry, looked up) above
Sequence of Vascular endothelial growth factor receptor 1 (Homo sapiens) (P17948 whole entry): as the sequence (P17948 whole entry, looked up) above

Row | inhibition [1] | IC50 [2] | inhibition [3] | IC50 [4] | inhibition [5] | inhibition [6] | inhibition [8] | inhibition [9] | inhibition [10] | inhibition [11] | inhibition [12] | Structure (SMILES) | Activity [7]
1 | 5% |  |  |  |  |  |  |  |  |  |  | Cn1cc(CC2C(=O)NN=C2c2nccs2)c2ccccc21 (stereo not drawn) | 
2 |  | > 100000 nM | 63% | 32 nM | 90% | 66% | 25% | 75% | 13% | 55% | 44% | Cn1cc(/C=C2\C(=O)NN=C2c2nccs2)c2cc3c(cc21)OCO3 | Active
3 | 23% |  |  |  |  |  |  |  |  |  |  | Cn1cc(/C=C2\C(=O)N(c3ccccc3)N=C2c2cnccn2)c2ccccc21 | 
